Activity calls are given as the source filed them. The rule behind the calls is not given here.
How the values were obtained:
[1] = tested on: Mus musculus; assay: Ratio of the relative tumor volume in the Tx group over the control group at day 60, at 4 mg/kg dose (ip) given on days 1, 5 and 9 (In vivo antitumor activity in nude mice); assay type: functional
How it was run: (§1)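 SK-Hep-1 human liver tumor cells inoculated sc into male nude mice. Dosing began once tumors reached 5 mm × 5 mm, given ip on days 1, 5 and 9. Vehicle was normal saline for the reference platinum drug and 5% dextrose for the other Pt complexes. Controls received saline or 5% dextrose. Recorded: T/C (%), body-weight change at nadir, and deaths per group.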

[2] = tested on: Mus musculus; assay: Ratio of the relative tumor volume in the Tx group over the control group at day 60, at 8 mg/kg dose (ip) given on days 1, 5 and 9 (In vivo antitumor activity in nude mice); assay type: functional; how it was run: as §1
[3] = tested on: Mus musculus; assay: Ratio of the relative tumor volume in the Tx group over the control group at day 60, at 2 mg/kg dose (ip) given on days 1, 5 and 9 (In vivo antitumor activity in nude mice); assay type: functional; how it was run: as §1
[4] = tested on: Mus musculus; assay: In vivo antitumor activity in SK-Hep-1 sc-Inoculated Xenograft in male nude mice dosed at 4 mg/kg (ip)on days 1,5 and 9; Not active; assay type: functional, organism-based; design: dose 4 mg/kg; how it was run: as §1
[5] = tested on: Mus musculus; assay: In vivo antitumor activity in SK-Hep-1 sc-Inoculated Xenograft in male nude mice dosed at 8 mg/kg (ip)on days 1,5 and 9; assay type: functional; how it was run: as §1
[6] = tested on: Mus musculus; assay: In vivo antitumor activity in SK-Hep-1 sc-Inoculated Xenograft in male nude mice dosed at 10 mg/kg (ip)on days 1,5 and 9; Acutely toxic; assay type: functional, organism-based; design: dose 10 mg/kg; how it was run: as §1
[7] = tested on: Mus musculus; assay: In vivo antitumor activity in SK-Hep-1 sc-Inoculated Xenograft in male nude mice dosed at 2 mg/kg (ip)on days 1,5 and 9; Not active; assay type: functional, organism-based; design: dose 2 mg/kg; how it was run: as §1
[8] = tested on: L1210; assay: Cytotoxicity against […]sensitive mouse leukemia, assessed by MTT assay after 72 hr of compound exposure; assay type: functional, cell-based
How it was run: (§2)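 MTT cytotoxicity assay run on cisplatin-sensitive parental cells and cisplatin-resistant sublines. Drug exposure was 72 h for L1210 and 96 h for NCI:H460. IC50 determined for each cell line. Fold resistance = IC50 in resistant cells divided by IC50 in parental cells.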

[9] = tested on: MDA-MB-231; assay: Growth inhibitory activity against MDA-MB-231 human breast cancer cell line; assay type: functional, cell-based
How it was run: (§3)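 Tetrazolium (MTT) assay. Drug treatment began 24 h after cell seeding, exposure lasted 72 h, and the MTT test followed. Read-out was IC50.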

[10] = tested on: L1210; assay: Cytotoxicity against […]resistant mouse leukemia, assessed by MTT assay after 72 h of compound exposure (resistance level); assay type: functional, cell-based; how it was run: as §2
[11] = tested on: L1210; assay: Growth inhibitory activity against L1210 mouse leukemia cancer cell line; assay type: functional, cell-based; how it was run: as §3
[12] = tested on: Mus musculus; assay: Toxicity in male nude mice measured as N (no. of deaths), at 100 mg/kg (ip) given on days 1, 5 and 9; assay type: organism-based; design: dose 100 mg/kg; details: in vivo; how it was run: as §1
[13] = tested on: SK-HEP1; assay: Growth inhibitory activity against SK-Hep1 human liver cancer cell line; assay type: functional, cell-based; how it was run: as §3
[14] = tested on: NCI-H460; assay: Growth inhibitory activity against NCI-H460 human lung cancer cell line; assay type: functional, cell-based; how it was run: as §3
[15] = tested on: COLO 320DM; assay: Growth inhibitory activity against COLO-320-DM human colon cancer cell line; assay type: functional, cell-based; how it was run: as §3
[16] = tested on: NTERA-2-cl-D1; assay: Growth inhibitory activity against […]-cl-D1 human testicular cancer cell line; assay type: functional, cell-based; how it was run: as §3
[17] = tested on: NCI-H460; assay: Cytotoxicity against NCI-H460-resistant Human Nonsmall Cell Lung Cancer cell line assessed by MTT assay after 96 hr of compound exposure (resistance level); assay type: functional, cell-based; how it was run: as §2
[18] = tested on: Mus musculus; assay: Toxicity in male nude mice measured as N (no. of deaths), at 25 mg/kg (ip) given on days 1, 5 and 9; assay type: organism-based; design: dose 25 mg/kg; details: in vivo; how it was run: as §1
[19] = tested on: Mus musculus; assay: Toxicity in male nude mice measured as N (no. of deaths), at 50 mg/kg (ip) given on days 1, 5 and 9; assay type: organism-based; design: dose 50 mg/kg; details: in vivo; how it was run: as §1
[20] = tested on: Mus musculus; assay: Toxicity in male nude mice measured as N (no. of deaths), at 120 mg/kg (ip) given on days 1, 5 and 9; assay type: organism-based; design: dose 120 mg/kg; details: in vivo; how it was run: as §1
[21] = tested on: SK-OV-3; assay: Growth inhibitory activity against SK-OV-3 human ovarian cancer cell line; assay type: functional, cell-based; how it was run: as §3
[22] = tested on: NCI-H460; assay: Cytotoxicity against NCI-H460-sensitive Human Nonsmall Cell Lung Cancer cell line assessed by MTT assay after 96 hr of compound exposure; assay type: functional, cell-based; how it was run: as §2
[23] = tested on: Mus musculus; assay: Toxicity in male nude mice measured as N (no. of deaths), at 75 mg/kg (ip) given on days 1, 5 and 9; assay type: organism-based; design: dose 75 mg/kg; details: in vivo; how it was run: as §1
[24] = tested on: Mus musculus; assay: Ratio of the relative tumor volume in the Tx group over the control group at day 60, at 75 mg/kg dose (ip) given on days 1, 5 and 9 (In vivo antitumor activity in nude mice); assay type: functional, organism-based; design: dose 75 mg/kg
[25] = tested on: Mus musculus; assay: Ratio of the relative tumor volume in the Tx group over the control group at day 60, at 50 mg/kg dose (ip) given on days 1, 5 and 9 (In vivo antitumor activity in nude mice); assay type: functional, organism-based; design: dose 50 mg/kg
[26] = tested on: Mus musculus; assay: In vivo antitumor activity in SK-Hep-1 sc-Inoculated Xenograft in male nude mice dosed at 50 mg/kg (ip)on days 1,5 and 9; Not active; assay type: functional, organism-based; design: dose 50 mg/kg
How it was run: (§4)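 Male nude mice bearing subcutaneous SK-Hep-1 human liver tumor xenografts. Dosing started once tumors reached 5 mm × 5 mm, given ip on days 1, 5 and 9. Cisplatin was given in normal saline and other Pt complexes in 5% dextrose; controls received either vehicle. T/C (%), weight change at nadir and deaths recorded.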

[27] = tested on: Mus musculus; assay: In vivo antitumor activity in SK-Hep-1 sc-Inoculated Xenograft in male nude mice dosed at 25 mg/kg (ip)on days 1,5 and 9; Not active; assay type: functional, organism-based; design: dose 25 mg/kg; how it was run: as §4
[28] = tested on: Mus musculus; assay: In vivo antitumor activity in SK-Hep-1 sc-Inoculated Xenograft in male nude mice dosed at 75 mg/kg (ip)on days 1,5 and 9; Not active; assay type: functional, organism-based; design: dose 75 mg/kg; how it was run: as §4
[29] = tested on: Mus musculus; assay: Ratio of the relative tumor volume in the Tx group over the control group at day 60, at 100 mg/kg dose (ip) given on days 1, 5 and 9 (In vivo antitumor activity in nude mice); assay type: functional, organism-based; design: dose 100 mg/kg
[30] = tested on: Mus musculus; assay: In vivo antitumor activity in SK-Hep-1 sc-Inoculated Xenograft in male nude mice dosed at 100 mg/kg (ip)on days 1,5 and 9; assay type: functional, organism-based; design: dose 100 mg/kg; how it was run: as §4
[31] = tested on: Mus musculus; assay: In vivo antitumor activity in SK-Hep-1 sc-Inoculated Xenograft in male nude mice dosed at 120 mg/kg (ip)on days 1,5 and 9; assay type: functional, organism-based; design: dose 120 mg/kg; how it was run: as §4
[32] = tested on: Mus musculus; assay: Ratio of the relative tumor volume in the Tx group over the control group at day 60, at 120 mg/kg dose (ip) given on days 1, 5 and 9 (In vivo antitumor activity in nude mice); assay type: functional, organism-based; design: dose 120 mg/kg
[33] = tested on: Mus musculus; assay: Ratio of the relative tumor volume in the Tx group over the control group at day 60, at 25 mg/kg dose (ip) given on days 1, 5 and 9 (In vivo antitumor activity in nude mice); assay type: functional, organism-based; design: dose 25 mg/kg
[34] = tested on: L1210; assay: Cytotoxicity against Cisplatin-resistant L1210-resistant mouse leukemia, assessed by MTT assay after 72 hr of compound exposure (resistance level); assay type: functional, cell-based; how it was run: as §2
[35] = tested on: Mus musculus; assay: Toxicity in male nude mice measured as N (no. of deaths), at 4 mg/kg (ip) given on days 1, 5 and 9; assay type: organism-based; design: dose 4 mg/kg; details: in vivo; how it was run: as §1
[36] = tested on: Mus musculus; assay: Toxicity in male nude mice measured as N (no. of deaths), at 8 mg/kg (ip) given on days 1, 5 and 9; assay type: organism-based; design: dose 8 mg/kg; details: in vivo; how it was run: as §1
[37] = tested on: Mus musculus; assay: Toxicity in male nude mice measured as N (no. of deaths), at 10 mg/kg (ip) given on days 1, 5 and 9; assay type: organism-based; design: dose 10 mg/kg; details: in vivo; how it was run: as §1
[38] = tested on: Mus musculus; assay: Toxicity in male nude mice measured as N (no. of deaths), at 2 mg/kg (ip) given on days 1, 5 and 9; assay type: organism-based; design: dose 2 mg/kg; details: in vivo; how it was run: as §1
[39] = tested on: Mus musculus; assay: Ratio of the relative tumor volume in the Tx group over the control group at day 60, at 10 mg/kg dose (ip) given on days 1, 5 and 9 (In vivo antitumor activity in nude mice); assay type: functional, organism-based; design: dose 10 mg/kg
[40] = tested on: Mus musculus; assay: In vivo antitumor activity in SK-Hep-1 sc-Inoculated Xenograft in male nude mice dosed at 4 mg/kg (ip)on days 1,5 and 9; assay type: functional, organism-based; design: dose 4 mg/kg; how it was run: as §4
[41] = tested on: Mus musculus; assay: In vivo antitumor activity in SK-Hep-1 sc-Inoculated Xenograft in male nude mice dosed at 10 mg/kg (ip)on days 1,5 and 9; assay type: functional, organism-based; design: dose 10 mg/kg; how it was run: as §4

Row | Molecule | T/C [1] | T/C [2] | T/C [3] | Weight change at nadir [5] | Weight change at nadir [7] | IC50 [8] | IC50 [9] | IC50 [11] | IC50 [13] | IC50 [14] | IC50 [15] | IC50 [16] | IC50 [17] | IC50 [21] | IC50 [22] | other results
1 | O=C1OC(=O)C2C3CCC(O3)C12 (stereo unspecified) [DEMETHYL-CANTHARIDIN] | 66.1% | 34.8% | 63.2% | -20% | inactive | – | – | – | – | – | – | – | – | – | – | Weight change at nadir [4]: inactive; Weight change at nadir [6]: Toxic
2 | CARBOPLATIN [listing 1 of 2 here] | – | – | – | – | – | 17.8 µM | 1080 µM | 10.1 µM | 501 µM | 60.3 µM | 188 µM | 2.75 µM | 54.6 µM | 149 µM | 17.8 µM | IC50 [10]: 138 µM; No. of deaths [12]: 5; No. of deaths [18]: 1; No. of deaths [19]: 2; No. of deaths [20]: 4; No. of deaths [23]: 2
3 | CARBOPLATIN [listing 2 of 2 here] | – | – | – | – | – | – | – | – | – | – | – | – | – | – | – | T/C [24]: 44.9%; T/C [25]: 109%; Weight change at nadir [26]: inactive; Weight change at nadir [27]: inactive; Weight change at nadir [28]: inactive; T/C [29]: 67.8%; Weight change at nadir [30]: -21%; Weight change at nadir [31]: -40%; T/C [32]: 62.8%; T/C [33]: 87.5%
4 | CISPLATIN [listing 1 of 2 here] | – | – | – | – | – | 1.01 µM | 65.7 µM | 0.51 µM | 54.1 µM | 11.3 µM | 11.9 µM | 0.19 µM | 4.96 µM | 15.2 µM | 0.59 µM | IC50 [34]: 14.5 µM; No. of deaths [35]: 4; No. of deaths [36]: 4; No. of deaths [37]: 4; No. of deaths [38]: 1
5 | CISPLATIN [listing 2 of 2 here] | 81.1% | 47.1% | 87.5% | -35% | inactive | – | – | – | – | – | – | – | – | – | – | T/C [39]: 39.6%; Weight change at nadir [40]: -25%; Weight change at nadir [41]: -40%

Reference: ChEMBL document CHEMBL1134507, “Potential new antitumor agents from an innovative combination of demethylcantharidin, a modified traditional Chinese medicine, with a platinum moiety” (J Med Chem, 2001)
